What was measured:
[1] = Safety evaluation: blood biochemical indices; format: in vivo, ICR mice; settings: normal mice, n = 3
In short: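 ICR mice (20–22 g) were randomly divided into six groups and given the treatments used previously. Blood biochemical indices were then assessed.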

[2] = In vivo toxicity: body weight and H&E staining of major organs; set-up: species or system nude mice
In short: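 BALB/c nude mice bearing subcutaneous axillary A549 xenografts (5 × 10^6 cells) were randomised at mean 80 mm3 into six groups (n = 10). Test formulations were given intravenously every two days for five doses, at 2 mg/kg and 0.8 mg/kg of the two loaded agents. One free-agent control was given by oral gavage at 20 mg/kg over 6 days. Body weight was measured every two days. At the end of treatment, one mouse per group was sacrificed, and heart, liver, spleen, lung and kidney were fixed in 4% paraformaldehyde, sectioned and stained with H&E.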

SMILES: COc1cccc2c1C(=O)c1c(O)c3c(c(O)c1C2=O)C[C@@](O)(C(=O)CO)C[C@@H]3O[C@H]1C[C@H](N)[C@H](O)[C@H](C)O1 [Free DOX, doxorubicin]
- level of serum creatine kinase [1]: significantly elevated
- body weight ([2]; A549 tumour-bearing nude mice during treatment): substantial weight loss
- cardiac tissue histology (H&E) ([2]; nude mice bearing subcutaneous A549 tumour): noticeable cardiac tissue degeneration

Source: paper PMC7480498 (Journal of Extracellular Vesicles, 2020)
